pIC50: −log10 of the molar value.

Assay [1] has as its system L1210. As to the kind of experiment: Antiproliferative activity against mouse L1210 cells after 48 hrs relative control. As to conditions: L1210, 48 h. Format: functional, cell-based. In outline:
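L1210 cells grown in RPMI 1640 with 10% fetal calf serum, 2 mM L-glutamine, penicillin/streptomycin and 10 mM HEPES (pH 7.4). Cells were exposed 48 h to graded drug concentrations, then MTT was added for 4 h at 37 °C. Formazan was dissolved in DMSO and OD read at 540 nm. IC50 came from linear regression on the linear part of the dose-response curve, in triplicate.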

Another assay has as its system DU-145. Put plainly: Antiproliferative activity against DU145 cells. Format: functional, Homo sapiens.
For assay [2], the system named is L1210. Put plainly: Cell cycle perturbations in mouse L1210 cells assessed as accumulation in G1 phase after 21 hrs at 0.2 uM relative to control. Format: functional.
Assay [3] relates to L1210. Put plainly: Cell cycle perturbations in mouse L1210 cells assessed as accumulation in S phase after 21 hrs at 0.2 uM relative to control. Format: functional.
The subject of assay [4] is L1210. Put plainly: Cell cycle perturbations in mouse L1210 cells assessed as accumulation in G2+M phase after 21 hrs at 0.2 uM relative to control. Format: functional.
Assay [5] deals with L1210. Put plainly: Cell cycle perturbations in mouse L1210 cells assessed as accumulation in 8N phase after 21 hrs at 0.2 uM relative to control. It is filed as functional.
The target of the next assay is Tubulin. Put plainly: Inhibition of tubulin polymerization. It is filed as protein-complex assay, Homo sapiens.
The test system of assay [6] is L1210. Put plainly: Cell cycle perturbations in mouse L1210 cells assessed as accumulation in G1 phase after 21 hrs at 0.5 uM relative to control. It is filed as functional.
Assay [7] has as its system L1210. Put plainly: Cell cycle perturbations in mouse L1210 cells assessed as accumulation in S phase after 21 hrs at 0.5 uM relative to control. It is filed as functional.
Assay [8] relates to L1210. Put plainly: Cell cycle perturbations in mouse L1210 cells assessed as accumulation in G2+M phase after 21 hrs at 0.5 uM relative to control. It is filed as functional.
Assay [9] concerns L1210. As to the kind of experiment: Cell cycle perturbations in mouse L1210 cells assessed as accumulation in 8N phase after 21 hrs at 0.5 uM relative to control. It is filed as functional.

As to `COc1ccc(CCN2C=CC=C3C2=Nc2ccccc2N(C)S3(=O)=O)cc1`, the values for the pIC50 in the assay on L1210 [1] and against Tubulin were 6.96 and 5.62, respectively. Further, the Activity was found to be 0.14 µM in the assay on DU-145; 5% in the assay on L1210 [2]; 8% with L1210 [3]; 17% in the assay with L1210 [4]; 70% with L1210 [5].
Consider `COc1ccc(CCN2C=CC=C3C2=Nc2ccc(Cl)cc2N(C)S3(=O)=O)cc1`, for which the pIC50 in the assay with L1210 [1] was 6.64. For the same molecule, the Activity in the assay on L1210 [6] came out at 3%; with L1210 [7], 6%; in the assay with L1210 [8], 21%; with L1210 [9] it was 70%.

For the origin of these results see ChEMBL document CHEMBL1139486, “Novel benzopyridothiadiazepines as potential active antitumor agents” (J Med Chem, 2005).
